In brackets after ≈: the same amount, converted by molar mass. Activity calls are given as the source filed them. The rule behind the calls is not given here.
Legend:
Erythrocyte [1] = assay: Antioxidant activity in human erythrocytes assessed as protection against AAPH-induced hemolysis at 400 uM preincubated for 20 mins followed by AAPH addition and measured after 2 hrs by spectrophotometric method relative to control; assay type: functional; details: time 140 min, 2.333 h
Summary of the method: (§1)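 Erythrocyte hemolysis assay with AAPH as the free-radical initiator, testing 50 and 400 µM. Results are expressed as relative protection of membranes against oxidative damage, each the mean of two independent experiments.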

[2] = Acute toxicity in mouse at 150 mg/kg, ip administered as single dose; assay type: organism-based; details: in vivo
Summary of the method: (§2)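 Mice, single intraperitoneal dose, following OECD Guideline for testing of chemicals; three mice per dose level; doses tested 10–300 mg/kg. Read-out is the number of survivors out of 3, used to estimate the expected LD50 range.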

Microsporum canis = assay: Antifungal activity against Microsporum canis; assay type: functional
Pseudomonas aeruginosa = assay: Antibacterial activity against Pseudomonas aeruginosa; assay type: functional
[3] = Drug metabolism assessed as nitric oxide release in presence of rat plasma by Griess reagent based assay; assay type: cell-free
Neisseria gonorrhoeae = assay: Antibacterial activity against Neisseria gonorrhoeae; assay type: functional
Erythrocyte [4] = assay: Antioxidant activity in human erythrocytes assessed as protection against AAPH-induced hemolysis at 50 uM preincubated for 20 mins followed by AAPH addition and measured after 2 hrs by spectrophotometric method relative to control; assay type: functional; details: time 140 min, 2.333 h; summary of the method: as §1
HeLa = assay: Cytotoxicity against human HeLa cells; assay type: functional, cell-based
Trichophyton rubrum = assay: Antifungal activity against Trichophyton rubrum; assay type: functional
Trichophyton violaceum = assay: Antifungal activity against Trichophyton violaceum; assay type: functional
Streptococcus pyogenes = assay: Antibacterial activity against Streptococcus pyogenes; assay type: functional
[5] = tested on: Trichophyton interdigitale; assay: Antifungal activity against Trichophyton mentagrophytes var. interdigitale; assay type: functional
Proteus vulgaris = assay: Antibacterial activity against Proteus vulgaris; assay type: functional
Shigella flexneri = assay: Antibacterial activity against Shigella flexneri; assay type: functional
[6] = Antioxidant activity assessed as AAPH scavenging activity by measuring residual fluorescence at 10 uM measured at 1 min interval for 30 mins by ORAC fluorescein assay relative to control; assay type: functional
Summary of the method: (§3)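 ORAC-FL assay with fluorescein as the probe and AAPH as the peroxyl radical generator. The loss of fluorescence over time was followed, and the result is given as % fluorescence restored at 10 and 50 µM. Each value is the mean of two independent experiments.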

Citrobacter braakii = assay: Antibacterial activity against Citrobacter braakii; assay type: functional
Rattus norvegicus [7] = assay: Antiinflammatory activity in rat model of carrageenan-induced paw edema assessed as inhibition of hind paw swelling at 15 mg/kg, ip measured after 1 hr relative to control; assay type: functional
Candida albicans = assay: Antifungal activity against Candida albicans; assay type: functional
Epidermophyton floccosum = assay: Antifungal activity against Epidermophyton floccosum; assay type: functional
NHDF = assay: Cytotoxicity against HDF cells; assay type: cell-based, Homo sapiens; details: Homo sapiens, NHDF; read-out: IC50
Escherichia coli = assay: Antibacterial activity against Escherichia coli; assay type: functional
Staphylococcus aureus [8] = assay: Antibacterial activity against Staphylococcus aureus; assay type: functional
Rattus norvegicus [9] = assay: Antiinflammatory activity in rat model of carrageenan-induced paw edema assessed as inhibition of hind paw swelling at 15 mg/kg, ip measured after 3 hrs relative to control; assay type: functional
[10] = Antioxidant activity assessed as AAPH scavenging activity by measuring residual fluorescence at 50 uM measured at 1 min interval for 30 mins by ORAC fluorescein assay relative to control; assay type: functional; summary of the method: as §3
Rattus norvegicus [11] = assay: Analgesic activity in rat assessed as prolongation of latency period at 15 mg/kg, ip measured after 1 hr by hot-plate test relative to control; assay type: functional
Summary of the method: (§4)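 Hot-plate test in rats. Compounds were given by intraperitoneal injection. Latency was read at 1 h and, for some compounds, also at 2 h after dosing. Results are expressed as % prolongation of the latent period versus vehicle-treated control. Significance was given as p-values.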

Klebsiella pneumoniae = assay: Antibacterial activity against Klebsiella pneumoniae; assay type: functional
Nannizzia gypsea = assay: Antifungal activity against Trichophyton gypseum; assay type: functional
[12] = Drug metabolism assessed as nitric oxide release in absence of rat plasma by Griess reagent based assay; assay type: cell-free
Serratia marcescens = assay: Antibacterial activity against Serratia marcescens; assay type: functional
[13] = Selectivity index, ratio of IC50 for HDF cells to IC50 for human HeLa cells; assay type: toxicity; details: HDF cells versus HeLa cells, read-out: Ratio IC50
Trichophyton tonsurans = assay: Antifungal activity against Trichophyton tonsurans; assay type: functional
[14] = Antioxidant activity assessed as trolox equivalent of ABTS radical scavenging activity measured after 1 hr by UV-vis spectrophotometric method; assay type: functional
Summary of the method: (§5)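 ABTS cation-radical decolorization was read spectrophotometrically as the fall in absorbance after 1 h. Trolox was the reference. TEAC was taken as the ratio of concentration-response slopes, test/Trolox, and IC50 was also derived. Data are mean ± SEM, n = 3.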

Rattus norvegicus [15] = assay: Antiinflammatory activity in rat model of carrageenan-induced paw edema assessed as inhibition of hind paw swelling at 15 mg/kg, ip measured after 5 hrs; assay type: functional, organism-based
[16] = Antioxidant activity assessed as ABTS radical scavenging activity measured after 1 hr by UV-vis spectrophotometric method; assay type: functional; summary of the method: as §5
[17] = Acute toxicity in mouse at 300 mg/kg, ip administered as single dose; assay type: organism-based; details: in vivo; summary of the method: as §2
Rattus norvegicus [18] = assay: Analgesic activity in rat assessed as prolongation of latency period at 15 mg/kg, ip measured after 2 hrs by hot-plate test relative to control; assay type: functional; summary of the method: as §4
[19] = Acute toxicity in ip dosed mouse administered as single dose; assay type: organism-based; details: in vivo; summary of the method: as §2
[20] = Acute toxicity in mouse at 10 mg/kg, ip administered as single dose; assay type: organism-based; details: in vivo; summary of the method: as §2
[21] = Acute toxicity in mouse at 75 mg/kg, ip administered as single dose; assay type: organism-based; details: in vivo; summary of the method: as §2
Staphylococcus aureus [22] = assay: Antibacterial activity against methicillin resistant Staphylococcus aureus; assay type: functional
[23] = tested on: Mycobacterium tuberculosis; assay: Antitubercular activity against Mycobacterium tuberculosis H37Rv; assay type: functional
Summary of the method: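 Mycobacterium tuberculosis strain H37Rv; minimum inhibitory concentration (MIC) taken as the lowest level needed to inhibit bacterial growth; isoniazid and pyrazinamide served as reference drugs.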

## Cn1nc(C(F)(F)F)c(N=O)c1-c1ccccc1
Erythrocyte [1]
  fold change (FC): 1.02
[2]
  Activity: Non-Toxic
Microsporum canis
  MIC: 100 µg/mL (≈ 392 µM)
Pseudomonas aeruginosa
  MIC: > 500 µg/mL
[3]
  Drug metabolism: Metabolite detected
Neisseria gonorrhoeae
  MIC: 62.5 µg/mL (≈ 245 µM)
Erythrocyte [4]
  fold change (FC): 1
HeLa
  Activity: Dose-dependent effect
HeLa; Homo sapiens, HeLa, read-out: IC50
  IC50: 63.9 µM
Trichophyton rubrum
  MIC: 12.5 µg/mL (≈ 49 µM)
Trichophyton violaceum
  MIC: 6.25 µg/mL (≈ 24.5 µM)
Streptococcus pyogenes
  MIC: > 500 µg/mL
[5]
  MIC: 12.5 µg/mL (≈ 49 µM)
Proteus vulgaris
  MIC: > 500 µg/mL
Shigella flexneri
  MIC: > 500 µg/mL
[6]
  Activity: 3%
Citrobacter braakii
  MIC: > 500 µg/mL
Rattus norvegicus [7]
  inhibition: inactive
Candida albicans
  MIC: inactive
Epidermophyton floccosum
  MIC: 0.38 µg/mL (≈ 1.49 µM)
NHDF
  IC50: 49.5 µM
Escherichia coli
  MIC: > 500 µg/mL
Staphylococcus aureus [8]
  MIC: > 500 µg/mL
Rattus norvegicus [9]
  inhibition: inactive
[10]
  Activity: 16.1%
Rattus norvegicus [11]
  Activity: 80.2%
Klebsiella pneumoniae
  MIC: > 500 µg/mL
Nannizzia gypsea
  MIC: 25 µg/mL (≈ 98 µM)
[12]
  Drug metabolism: Metabolite not detected
Serratia marcescens
  MIC: > 500 µg/mL
[13]
  selectivity ratio: 0.77
Trichophyton tonsurans
  MIC: 3.12 µg/mL (≈ 12.2 µM)
[14]
  Activity: 0.01 equiv
Rattus norvegicus [15]
  Activity: Active

## CS(=O)(=O)c1ccc(N2N=C(c3ccccc3)/C(=N\O)C2(O)C(F)(F)F)cc1 (stereo not drawn)
Erythrocyte [1]
  fold change (FC): 1.14
[16]
  IC50: 169 µM
[17]
  Activity: Non-Toxic
Erythrocyte [4]
  fold change (FC): 1.03
[6]
  Activity: 30.6%
Rattus norvegicus [18]
  Activity: 44.3%
Rattus norvegicus [7]
  inhibition: inactive
[19]
  LD50: > 300 mg/kg
Rattus norvegicus [9]
  inhibition: inactive
[10]
  Activity: 49.1%
Rattus norvegicus [11]
  Activity: 53.7%
[14]
  Activity: 0.16 equiv
Rattus norvegicus [15]
  Activity: Active

## Cl.Nc1c(C(F)(F)F)n[nH]c1-c1cccs1
[2]
  Activity: Toxic
Microsporum canis
  MIC: 200 µg/mL
Pseudomonas aeruginosa
  MIC: > 250 µg/mL
[16]
  IC50: 13.3 µM
Neisseria gonorrhoeae
  MIC: 62.5 µg/mL
Trichophyton rubrum
  MIC: 200 µg/mL
Trichophyton violaceum
  MIC: > 200 µg/mL
Streptococcus pyogenes
  MIC: > 250 µg/mL
[5]
  MIC: > 200 µg/mL
Proteus vulgaris
  MIC: > 250 µg/mL
Shigella flexneri
  MIC: > 250 µg/mL
Citrobacter braakii
  MIC: > 250 µg/mL
[20]
  Activity: Non-Toxic
Candida albicans
  MIC: > 200 µg/mL
Epidermophyton floccosum
  MIC: 200 µg/mL
Escherichia coli
  MIC: > 250 µg/mL
Staphylococcus aureus [8]
  MIC: > 250 µg/mL
[21]
  Activity: Toxic
Klebsiella pneumoniae
  MIC: > 250 µg/mL
Nannizzia gypsea
  MIC: > 200 µg/mL
Serratia marcescens
  MIC: > 250 µg/mL
Trichophyton tonsurans
  MIC: > 200 µg/mL

## O=Nc1c(C(F)(F)F)n[nH]c1-c1cccs1
Erythrocyte [1]
  fold change (FC): 1.12
Microsporum canis
  MIC: 25 µg/mL (≈ 101 µM)
Pseudomonas aeruginosa
  MIC: > 500 µg/mL
Neisseria gonorrhoeae
  MIC: 62.5 µg/mL (≈ 253 µM)
Erythrocyte [4]
  fold change (FC): 1.18
Trichophyton rubrum
  MIC: 12.5 µg/mL (≈ 50.6 µM)
Streptococcus pyogenes
  MIC: 7.8 µg/mL (≈ 31.6 µM)
[5]
  MIC: 50 µg/mL (≈ 202 µM)
Proteus vulgaris
  MIC: 31.2 µg/mL (≈ 126 µM)
Shigella flexneri
  MIC: 500 µg/mL (≈ 2020 µM)
[6]
  Activity: -56.2%
Citrobacter braakii
  MIC: 250 µg/mL (≈ 1010 µM)
Candida albicans
  MIC: 50 µg/mL (≈ 202 µM)
Epidermophyton floccosum
  MIC: 50 µg/mL (≈ 202 µM)
Escherichia coli
  MIC: 250 µg/mL (≈ 1010 µM)
Staphylococcus aureus [8]
  MIC: 15.6 µg/mL (≈ 63.1 µM)
[21]
  Activity: Toxic
[10]
  Activity: -98.7%
Klebsiella pneumoniae
  MIC: 500 µg/mL (≈ 2020 µM)
Staphylococcus aureus [22]
  MIC: 62.5 µg/mL (≈ 253 µM)
Nannizzia gypsea
  MIC: 50 µg/mL (≈ 202 µM)
[12]
  Drug metabolism: Metabolite not detected
Serratia marcescens
  MIC: 250 µg/mL (≈ 1010 µM)
[23]
  MIC: 3.1 µg/mL (≈ 12.5 µM)
Trichophyton tonsurans
  MIC: 50 µg/mL (≈ 202 µM)
[14]
  Activity: 0.02 equiv
Rattus norvegicus [15]
  Activity: Active

## Cc1ccc(-c2[nH]nc(C(F)(F)F)c2N=O)cc1
Erythrocyte [1]
  fold change (FC): 1.03
[2]
  Activity: Non-Toxic
Erythrocyte [4]
  fold change (FC): 1.03
[6]
  Activity: -60%
Rattus norvegicus [18]
  Activity: inactive
[10]
  Activity: -99.8%
Rattus norvegicus [11]
  Activity: inactive
[14]
  Activity: 0.02 equiv
Rattus norvegicus [15]
  Activity: Active

## Cn1nc(C(F)(F)F)c(N=O)c1-c1cccs1
Microsporum canis
  MIC: 25 µg/mL (≈ 95.7 µM)
Pseudomonas aeruginosa
  MIC: > 500 µg/mL
[3]
  Drug metabolism: Metabolite detected
Neisseria gonorrhoeae
  MIC: 500 µg/mL (≈ 1910 µM)
Trichophyton rubrum
  MIC: 12.5 µg/mL (≈ 47.9 µM)
Streptococcus pyogenes
  MIC: > 500 µg/mL
[5]
  MIC: 25 µg/mL (≈ 95.7 µM)
Proteus vulgaris
  MIC: > 500 µg/mL
Shigella flexneri
  MIC: > 500 µg/mL
Rattus norvegicus [18]
  Activity: 43.8%
Citrobacter braakii
  MIC: > 500 µg/mL
Candida albicans
  MIC: 25 µg/mL (≈ 95.7 µM)
Epidermophyton floccosum
  MIC: 50 µg/mL (≈ 191 µM)
Escherichia coli
  MIC: 500 µg/mL (≈ 1910 µM)
Staphylococcus aureus [8]
  MIC: > 500 µg/mL
Rattus norvegicus [11]
  Activity: 29.8%
Klebsiella pneumoniae
  MIC: > 500 µg/mL
Nannizzia gypsea
  MIC: 50 µg/mL (≈ 191 µM)
[12]
  Drug metabolism: Metabolite not detected
Serratia marcescens
  MIC: > 500 µg/mL
[23]
  MIC: 12.5 µg/mL (≈ 47.9 µM)
Trichophyton tonsurans
  MIC: 50 µg/mL (≈ 191 µM)
Rattus norvegicus [15]
  Activity: Active

From ChEMBL document CHEMBL4765448, “Multiple biological active 4-aminopyrazoles containing trifluoromethyl and their 4-nitroso-precursors: Synthesis and evaluation” (Eur J Med Chem, 2020)
